Consider six molecules from BindingDB's records for doi:10.1016/j.bmcl.2007.03.055 (Pharmacopeia Drug Discovery, 2007).

The target of the experiment is Amyloid-beta precursor protein (Homo sapiens, UniProt P05067). The experiment is described as follows: Inhibition of gamma-secretase. A digest of the protocol: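 Membrane preparation (5.0 µg total protein, in 20 mM Hepes pH 5.0, 5 mM EDTA) incubated 2 h at 37 °C with compound serially diluted in DMSO then in start buffer (Hepes pH 7.5, 5 mM EDTA); 2% DMSO final. Quenched with Tris/NaCl/BSA/Triton mix carrying biotin-W02 and Europium-labelled G2-10 (both Aβ40-specific) plus allophycocyanin-streptavidin. Signal developed 2–16 h at room temperature; HTRF at 665 nm. IC50 as mean of ≥2 determinations.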
Chain of Amyloid-beta precursor protein (P05067 whole entry): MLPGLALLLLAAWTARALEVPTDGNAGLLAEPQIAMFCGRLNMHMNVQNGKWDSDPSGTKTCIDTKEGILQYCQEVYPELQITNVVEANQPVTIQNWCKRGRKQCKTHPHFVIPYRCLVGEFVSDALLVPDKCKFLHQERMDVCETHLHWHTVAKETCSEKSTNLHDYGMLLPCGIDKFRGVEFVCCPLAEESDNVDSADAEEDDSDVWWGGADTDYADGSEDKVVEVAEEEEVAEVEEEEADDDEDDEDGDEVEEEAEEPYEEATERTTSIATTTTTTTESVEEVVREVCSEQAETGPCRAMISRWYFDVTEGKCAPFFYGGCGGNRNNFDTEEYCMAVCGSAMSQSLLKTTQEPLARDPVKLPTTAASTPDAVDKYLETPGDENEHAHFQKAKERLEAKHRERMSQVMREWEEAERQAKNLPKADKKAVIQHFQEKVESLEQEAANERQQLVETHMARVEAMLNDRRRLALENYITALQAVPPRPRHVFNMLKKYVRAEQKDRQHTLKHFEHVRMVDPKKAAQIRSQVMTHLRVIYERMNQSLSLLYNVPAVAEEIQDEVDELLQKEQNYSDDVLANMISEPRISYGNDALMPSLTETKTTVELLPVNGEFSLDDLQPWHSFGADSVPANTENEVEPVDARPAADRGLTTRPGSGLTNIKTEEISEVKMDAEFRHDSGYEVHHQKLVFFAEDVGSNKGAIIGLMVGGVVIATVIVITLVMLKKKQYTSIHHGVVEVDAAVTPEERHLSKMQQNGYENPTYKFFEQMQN
A word on the IC50: it is the midpoint of a concentration-inhibition curve. A low value points to higher potency. In the case of `O=C(NCCCn1ccnc1)OCCC1CCc2ccccc2N1S(=O)(=O)c1ccc(Cl)cc1` (stereo unspecified) [2-(1-(4-chlorophenylsulfonyl)-1,2,3,4-tetrahydroquinolin-2-yl)ethyl 3-(1H-imidazol-1-yl)propylcarbamate], the half-maximal inhibitory concentration (IC50) stood at 280 nM. The same measure for `CN1CCCC1CCNC(=O)OCCCC1CCc2ccccc2N1S(=O)(=O)c1ccc(Cl)cc1` (stereo unspecified) [3-(1-(4-chlorophenylsulfonyl)-1,2,3,4-tetrahydroquinolin-2-yl)propyl 2-(1-methylpyrrolidin-2-yl)ethylcarbamate]: 220 nM; for `O=C(NCCCn1ccnc1)OCCCC1CCc2ccccc2N1S(=O)(=O)c1ccc(Cl)cc1` (stereo unspecified) [3-(1-(4-chlorophenylsulfonyl)-1,2,3,4-tetrahydroquinolin-2-yl)propyl 3-(1H-imidazol-1-yl)propylcarbamate]: 86 nM.

`O=C(OCCCC1CCc2ccccc2N1S(=O)(=O)c1ccc(Cl)cc1)N1CCN(C2CCCCC2)CC1` (stereo unspecified) [3-(1-(4-chlorophenylsulfonyl)-1,2,3,4-tetrahydroquinolin-2-yl)propyl 4-cyclohexylpiperazine-1-carboxylate]: the half-maximal inhibitory concentration (IC50) is 180 nM.

On to `CN1CCCC1CCNC(=O)OC[C@H]1CC[C@@H](c2ccccc2)N1S(=O)(=O)c1ccc(Cl)cc1` (stereo partly drawn) [((2R,5S)-1-(4-chlorophenylsulfonyl)-5-phenylpyrrolidin-2-yl)methyl 2-(1-methylpyrrolidin-2-yl)ethylcarbamate], for which inhibition was half-maximal at 600 nM (IC50).

Molecule `O=C(OC[C@H]1CC[C@@H](c2ccccc2)N1S(=O)(=O)c1ccc(Cl)cc1)N1CCN(CCO)CC1` [((2R,5S)-1-(4-chlorophenylsulfonyl)-5-phenylpyrrolidin-2-yl)methyl 4-(2-hydroxyethyl)piperazine-1-carboxylate] showed an IC50 of 540 nM.
